Source: ChEMBL document CHEMBL3526041, “Absorption, metabolism and excretion of [(14)C]mirabegron (YM178), a potent and selective β(3)-adrenoceptor agonist, after oral administration to healthy male volunteers” (Drug Metab Dispos, 2012)
One block for each compound: values may come before it.

How the values were obtained:
Settings in all cases: in vivo
[1] = Drug recovery in healthy human urine treated with [14C]mirabegron at 160 mg, po as single dose measured up to 48 hrs; format: ADME, organism-based; design: dosed compound name [14C]Mirabegron
How it was run: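 Urine was collected at 0–6, 6–12, 12–24 and 24–48 h after a single oral 160 mg [14C]mirabegron dose in four men, with dichlorvos added. Samples underwent solid-phase extraction and radio-HPLC (C18, 40°C), with eluate fractions counted by scintillation. Each peak, as a percentage of eluted radioactivity, was converted to % of dose without recovery correction; mean ± S.D.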

[2] = system: Plasma; experiment: Drug recovery in healthy human plasma treated with [14C]mirabegron at 160 mg, po as single dose measured at 2 hrs; format: ADME, organism-based; design: dosed compound name [14C]Mirabegron
How it was run: (§1)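 Plasma taken at 2, 4, 8 and 12 h from the four subjects was pooled at each time point, with dichlorvos added. Pools underwent solid-phase extraction, then HPLC with fractions counted by low-level liquid scintillation. Each peak is expressed as % of the radioactivity injected onto HPLC.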

[3] = system: Plasma; experiment: Drug recovery in healthy human plasma treated with [14C]mirabegron at 160 mg, po as single dose measured at 4 hrs; format: ADME, organism-based; design: dosed compound name [14C]Mirabegron; how it was run: as §1
[4] = system: Plasma; experiment: Drug recovery in healthy human plasma treated with [14C]mirabegron at 160 mg, po as single dose measured at 8 hrs; format: ADME, organism-based; design: dosed compound name [14C]Mirabegron; how it was run: as §1
[5] = system: Plasma; experiment: Drug recovery in healthy human plasma treated with [14C]mirabegron at 160 mg, po as single dose measured at 12 hrs; format: ADME, organism-based; design: dosed compound name [14C]Mirabegron; how it was run: as §1
[6] = system: Plasma; experiment: Terminal elimination phase half life as total radioactivity in healthy human plasma at 160 mg, po as single dose; format: ADME, organism-based; design: dosed compound name [14C]Mirabegron
How it was run: (§2)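 Four healthy men fasted overnight, then took one oral dose of 160 mg mirabegron containing 1.85 MBq [14C]mirabegron, dissolved in 20 mM sodium citrate pH 4.5. Blood was drawn into lithium heparin tubes from 0 to 168 h. Total radioactivity in whole blood and plasma was counted by liquid scintillation. Unchanged drug in plasma was measured by validated LC-MS/MS (1–500 ng/ml). Parameters were derived noncompartmentally; values are mean ± S.D., n=4.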

[7] = Terminal elimination phase half life as total radioactivity in healthy human urine at 160 mg, po as single dose; format: ADME, organism-based; design: dosed compound name [14C]Mirabegron
How it was run: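 Same single oral 160 mg [14C]mirabegron solution in four fasted healthy men. Urine was collected over 0–6, 6–12 and 12–24 h, then in 24-h intervals to 408 h. Radioactivity was measured by scintillation counting. Unchanged drug was measured by LC-MS/MS (2–1000 ng/ml). Half-life came from log-linear regression of the terminal phase, and renal clearance was also calculated.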

[8] = system: Blood; experiment: Tmax as total radioactivity in healthy human whole blood at 160 mg, po as single dose; format: ADME, organism-based; design: dosed compound name [14C]Mirabegron; how it was run: as §2
[9] = system: Blood; experiment: Cmax as total radioactivity in healthy human whole blood at 160 mg, po as single dose; format: ADME, organism-based; design: dose 160 mg, route oral, dosed compound name [14C]Mirabegron; how it was run: as §2
[10] = system: Blood; experiment: AUC (infinity) as total radioactivity in healthy human whole blood at 160 mg, po as single dose; format: ADME, organism-based; design: dose 160 mg, time infinity, route oral, dosed compound name [14C]Mirabegron; how it was run: as §2
[11] = system: Blood; experiment: Terminal elimination phase half life as total radioactivity in healthy human whole blood at 160 mg, po as single dose; format: ADME, organism-based; design: dosed compound name [14C]Mirabegron; how it was run: as §2
[12] = Drug recovery in healthy human urine at 160 mg, po as single dose measured up to 408 hrs; format: ADME, organism-based; design: dosed compound name [14C]Mirabegron
How it was run: (§3)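 One oral dose of 160 mg [14C]mirabegron (1.85 MBq) given as a solution to four healthy men. Urine and feces were collected to 408 h; feces were homogenized and combusted. Expired air was trapped in hyamine hydroxide at set times to 96 h. All samples were counted by liquid scintillation. Cumulative excretion is given as % of administered radioactivity, mean ± S.D., n=4.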

[13] = Drug recovery in healthy human feces at 160 mg, po as single dose measured up to 408 hrs; format: ADME, organism-based; design: dosed compound name [14C]Mirabegron; how it was run: as §3
[14] = Drug recovery in healthy human expired air at 160 mg, po as single dose measured up to 96 hrs; format: ADME, organism-based; design: dosed compound name [14C]Mirabegron; how it was run: as §3
[15] = system: Homo sapiens; experiment: Total drug recovery in healthy human at 160 mg, po as single dose measured up to 408 hrs; format: ADME, organism-based; design: dosed compound name [14C]Mirabegron; how it was run: as §3
[16] = Drug recovery in healthy human urine at 160 mg, po as single dose measured up to 96 hrs; format: ADME, organism-based; design: dosed compound name [14C]Mirabegron; how it was run: as §3
[17] = system: Homo sapiens; experiment: Toxicity in healthy human assessed as changes in clinical lab values at 160 mg, po as single dose; format: organism-based; design: dosed compound name [14C]Mirabegron
How it was run: (§4)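 Safety in the four dosed men was followed throughout admission: 12-lead ECGs, vital signs, hematology, biochemistry, urinalysis, and physical examinations after a single oral 160 mg [14C]mirabegron solution.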

[18] = system: Homo sapiens; experiment: Toxicity in healthy human assessed as vital signs at 160 mg, po as single dose; format: organism-based; design: dosed compound name [14C]Mirabegron; how it was run: as §4
[19] = system: Homo sapiens; experiment: Toxicity in healthy human assessed as ECG parameter at 160 mg, po as single dose; format: organism-based; design: dosed compound name [14C]Mirabegron; how it was run: as §4
[20] = system: Homo sapiens; experiment: Toxicity in healthy human assessed as changes in physical signs at 160 mg, po as single dose; format: organism-based; design: dosed compound name [14C]Mirabegron; how it was run: as §4
[21] = system: Plasma; experiment: Tmax as total radioactivity in healthy human plasma at 160 mg, po as single dose; format: ADME, organism-based; design: dosed compound name [14C]Mirabegron; how it was run: as §2
[22] = system: Plasma; experiment: Cmax as total radioactivity in healthy human plasma at 160 mg, po as single dose; format: ADME, organism-based; design: dose 160 mg, route oral, dosed compound name [14C]Mirabegron; how it was run: as §2
[23] = system: Plasma; experiment: AUC (infinity) as total radioactivity in healthy human plasma at 160 mg, po as single dose; format: ADME, organism-based; design: dose 160 mg, route oral, time infinity, dosed compound name [14C]Mirabegron; how it was run: as §2
[24] = Drug recovery in healthy human feces at 160 mg, po as single dose measured up to 96 hrs; format: ADME, organism-based; design: dosed compound name [14C]Mirabegron; how it was run: as §3
[25] = Drug recovery in healthy human plasma at 160 mg, po as single dose measured at 12 hrs

Compound recovery [1]: 0.6% | Compound recovery [2]: 6.9% | Compound recovery [3]: 5.9% | Compound recovery [4]: 3.5% | Compound recovery [5]: Below limit of detection
SMILES: Nc1nc(CC(=O)Nc2ccc(CCN(C[C@H](O)c3ccccc3)O[C@@H]3O[C@H](C(=O)O)[C@@H](O)[C@H](O)[C@H]3O)cc2)cs1

beta t1/2 [6]: 28.2 h | beta t1/2 [7]: 84.5 h | Tmax [8]: 2.13 h | Cmax [9]: 777 ng/mL | AUC [10]: 13896 ng·h/mL | beta t1/2 [11]: 30.5 h | Radiolabel recovery [12]: 55% | Radiolabel recovery [13]: 34.2% | Radiolabel recovery [14]: Below limit of detection | Radiolabel recovery [15]: 89.2% | Radiolabel recovery [16]: 48.7% | Tmax [21]: 2.25 h | Cmax [22]: 879 ng/mL | AUC [23]: 10443 ng·h/mL | Radiolabel recovery [24]: 29.3% | Radiolabel recovery [25]: metabolite_not_detected
SMILES: Nc1nc(CC(=O)N[14c]2[14cH][14cH][14c](CCNC[C@H](O)c3ccccc3)[14cH][14cH]2)cs1
Activity [17]: Non-toxic | Activity [18]: Non-toxic | Activity [19]: Non-toxic | Activity [20]: Non-toxic

Compound recovery [1]: 1.3% | Compound recovery [2]: 2.2% | Compound recovery [3]: 1.4% | Compound recovery [4]: Below limit of detection | Compound recovery [5]: Below limit of detection
SMILES: Nc1nc(CC(=O)Nc2ccc(CC(=O)O)cc2)cs1.O=C(O)C(F)(F)F

Compound recovery [1]: 2.9% | Compound recovery [2]: 3.7% | Compound recovery [3]: 4.9% | Compound recovery [4]: 9.4% | Compound recovery [5]: 13%
SMILES: CC(=O)Nc1ccc(CCNC[C@H](O)c2ccccc2)cc1.Cl
